Many of the other results were omitted from the sample, so hits are more common in it than they were.
STK33 inh: blocks human STK33 kinase activity; Q9BYT3; purified STK33, MBP phosphorylation, ADP-Glo luminescence; AID 2661; hit rate 0.073% among 320,000; inhibition, % at 10 µM;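 active = inhibition at or above 25%, using the most active replicate where run in duplicate; inactive = inhibition below 25%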
Target sequence (Q9BYT3 whole entry, looked up): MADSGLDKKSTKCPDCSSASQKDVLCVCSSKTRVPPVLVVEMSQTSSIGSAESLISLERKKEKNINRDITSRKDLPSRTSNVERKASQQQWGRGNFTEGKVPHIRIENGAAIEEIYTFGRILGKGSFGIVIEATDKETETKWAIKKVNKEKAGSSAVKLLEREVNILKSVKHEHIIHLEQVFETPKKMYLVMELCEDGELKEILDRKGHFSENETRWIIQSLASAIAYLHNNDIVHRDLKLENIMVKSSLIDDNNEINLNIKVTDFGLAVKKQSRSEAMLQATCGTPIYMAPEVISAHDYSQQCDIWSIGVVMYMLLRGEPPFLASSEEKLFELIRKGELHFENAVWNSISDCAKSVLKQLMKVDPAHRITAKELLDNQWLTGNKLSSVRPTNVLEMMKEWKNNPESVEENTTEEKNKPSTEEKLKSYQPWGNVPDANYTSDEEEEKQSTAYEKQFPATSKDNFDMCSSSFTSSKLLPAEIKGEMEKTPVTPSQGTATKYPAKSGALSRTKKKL
GSK3B inh: blocks human GSK3beta kinase activity; GST-GSK3beta kinase, ADP-Glo luminescence, 60 min; active compounds read low; activity score (negative = inhibition), % at 10 µM; hit rate 0.038% among 300,000; AID 2097;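 active = more than half of replicate wells score below -50%, meaning over 50% inhibition versus plate controls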;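 also: 0% = median DMSO wells and -100% = median GW8510 positive control wells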
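Test system: GST-tagged human GSK3beta kinase, cell-free; evaluation: activity score scaled between in-plate DMSO and GW8510 controls; measured by: ADP-Glo luminescence; incubation: 60 min reaction, RT; benchmarks: DMSO and 20 µM GW8510; reagent: peptide substrate plus 25 µM ATP (final); medium: Tris/MgCl2 kinase buffer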
Dyrk1A ADPGlo: Dyrk1A (rat) kinase inhibition; ADP-Glo luminescence, NFATc1 peptide; hit rate 0.43% among 310,000; inhibition, % at 12.5 µM; AID 504441; in the data active = inhibition above about 50%;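 also: plate controls were vehicle with enzyme for no effect and no enzyme for full effect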
CDK5 p35 inh: CDK5/p35 (human) kinase inhibition; Q00535+Q15078; Recombinant CDK5/p35, ADP-Glo luminescence, 60 min; inhibition, % at 10 µM; hit rate 0.01% among 330,000; AID 488839;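 active = highest replicate inhibition of at least 50% and at least 75% of replicates reaching 50%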;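 also: plate controls were DMSO neutral control for no effect and GW8510 at 10 µM for full effect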
GSK3 alpha inh: inhibitors of human GSK-3 alpha kinase | inhibition, % at 10 µM | AID 2650 | hit rate 0.1% among 320,000 | ADP-Glo luminescence, 60 min | P49840;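 active = more than half of replicates show inhibition above 20%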;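 also: GST-tagged GSK-3 alpha with peptide substrate and 25 µM ATP; 0% = DMSO neutral wells and 100% = GW8510 positive control wells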
Dyrk1A artifact: counter-screen for Dyrk1A inhibitors: ADP-Glo luciferase artifacts. shares compounds with Dyrk1A ADPGlo. ADP-Glo luciferase artifact assay, no Dyrk1A, luminescence. AC50, µM (highest dose often 12 µM), inactives show top-dose activity change, negative = inhibition. 1,300 tested, under 10 active. AID 588348;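 active = fitted half-maximal dose AC50 no more than ten times the top valid tested dose, with luminescence dropping as dose rises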
* = called active by the depositor; / = not tested or not shown.

SMILES	STK33 inh	GSK3B inh	Dyrk1A ADPGlo	CDK5 p35 inh	GSK3 alpha inh	Dyrk1A artifact
CCOC(=O)CC(=O)CSc1ccc2nnc(-c3ccc(F)cc3)n2n1	-1.3	-29.0	12.3	-1.5	25.5	/
Nc1nc(=O)n(C2CCCO2)cc1Br (stereo not drawn)	/	/	4.5	-1.0	/	/
CC(C)CNc1nc(N)c([N+](=O)[O-])c(NC2CCCCC2)n1	-0.1	1.5	-2.4	0.8	1.0	/
COC(=O)[C@]1(CC(C)C)N[C@H](c2ccc(-c3cccc(Cl)c3)cc2)[C@@H]2C(=O)N(C)C(=O)[C@@H]21	1.5	-0.9	55.8*	1.0	-2.2	8.6%
CCOc1ccc(S(=O)(=O)NCCC(=O)NCC(c2ccc(F)cc2)N2CCOCC2)cc1 (stereo not drawn)	-1.7	-3.8	-1.3	-2.6	-3.4	/
C(=N\NC1=Nc2cccc3cccc1c23)/c1ccccn1	/	2.2	53.3*	1.2	/	9.2%
CNc1nc2c(N)ncnc2n1[C@H]1O[C@@H](CO)[C@H](O)[C@@H]1O	3.0	-5.9	90.9*	12.8	1.1	8.5%
O=C(O)c1ccc(-c2ccc(/C=N/Nc3ccc([N+](=O)[O-])cc3)o2)cc1	0.6	-0.1	6.7	0.2	1.5	/
COc1ccc(C=C2SC(=O)NC2=O)cc1OC	/	/	/	-1.5	/	/
OCc1cc(C(O)CNCCCCCCOCCCCc2ccccc2)ccc1O (stereo not drawn)	0.2	0.0	53.1*	1.3	8.9	8.9%
COc1ccc(C)cc1S(=O)(=O)N(C)CC(=O)N1CCC(C(N)=O)CC1	-2.0	2.8	-4.9	-1.2	-1.2	/
CCCC(=O)Nc1nc(-c2ccc3c(c2)OCCO3)cs1	0.5	/	54.6*	-0.2	-1.4	10.0%
COc1cc(C(=O)NCC(c2cccs2)N2CCOCC2)c([N+](=O)[O-])cc1OC (stereo not drawn)	0.4	0.9	4.3	0.3	-2.7	/
CCC(C)NC(=O)C1CCCN(S(=O)(=O)c2ccc3c(c2)CC(C)N3C(=O)C2CC2)C1 (stereo not drawn)	-1.9	1.9	57.6*	0.2	1.1	10.7%
CCN1CCN(Cc2ccc(NC(=O)c3ccc(C)c(/C=C/c4cnc(Nc5cc(N6CCNCC6)nc(C)n5)cn4)c3)cc2C(F)(F)F)CC1	14.5	-31.4	51.7*	5.6	23.9	8.1%
CC(=O)c1cc2ccc(O)cc2oc1=O	0.0	-0.3	19.6	1.7	6.9	/
N#CC(C#N)=C1C=CC=CN1/C(=C\c1ccco1)C(=O)c1ccccc1	2.8	/	62.6*	0.2	1.4	6.4%
